Published values from different studies.
Each line is one published result; the experiments were not run side by side.
Target: Receptor tyrosine-protein kinase erbB-3 (ERBB3, Homo sapiens, UniProt P21860)

Structure (SMILES)	read-out	technique	tested at	remaining binding [%]
COc1ccc2c(O[C@@H]3C[C@H]4C(=O)N[C@]5(C(=O)O)CC5/C=C\CCCCC[C@H](NC(=O)OC5CCCC5)C(=O)N4C3)cc(-c3csc(NC(=O)C(C)C)n3)nc2c1C (stereo partly shown)	cell-free assay	competition with immobilised ligand	1 µM	88
FC(F)(F)Oc1cccc(-c2cnc3ccc(-c4ccncc4)nn23)c1	cell-free assay	competition with immobilised ligand	5 µM	19
c1cnn2ncc(-c3ccnc(N4CCC45COC5)n3)c2c1	binding	–	1 µM	86
C[C@H](c1ccc(F)cc1)N(Cc1cccc(C(=O)O)c1)C(=O)c1cnc2ccccc2c1	cell-free assay	competition with immobilised ligand	1 µM	68
N[C@H]1CCN(c2nccc(-c3cnn4ncccc34)n2)C1	binding	–	1 µM	97
O=C(c1ccc(Nc2nccc(-c3cc4ccccc4s3)n2)cc1)N1CCC(N2CCCC2)CC1	binding	competition with immobilised ligand	1 µM	100
O=C(NCC1CCOCC1)c1n[nH]cc1NC(=O)c1c(F)cccc1F	binding	competition with immobilised ligand	1 µM	73
C[C@H]1CCN(c2nccc(-c3cnn4ncccc34)n2)C1	binding	–	1 µM	100
COc1cnc(Nc2cccc(S(N)(=O)=O)c2)nc1N1CCN(c2ccccc2)C(=O)C1	binding	competition with immobilised ligand	1 µM	98
Cc1c(C(=O)O)cc(-c2ccc(C3CCNCC3)cc2)c2ccc(-c3ccc(C(F)(F)F)cc3)cc12	binding	competition with immobilised ligand	1 µM	86
Nc1ncc2c(n1)-c1c([nH]c3ccc(C#CC4CC4)cc13)CCCC2	binding	competition with immobilised ligand	1 µM	100
O=C(c1ccc(Nc2ncc(Cl)c(-c3ccc(Cl)s3)n2)cc1)N1CCC(N2CCCC2)CC1	binding	competition with immobilised ligand	1 µM	100
C[C@@H](c1ccc(-n2cnc3c(N)ncnc32)cc1)N1CCc2nn(C)c(Cc3ccccc3)c2C1=O	binding	competition with immobilised ligand	0.1 µM	55
O=C(NCCCN1CCOCC1)c1ccc(Nc2nccc(-c3cc4ccccc4s3)n2)cc1	binding	competition with immobilised ligand	1 µM	86
F[C@@H]1CCN(c2nccc(-c3cnn4ncccc34)n2)C1	binding	–	1 µM	100
c1cncc(-c2cccc(Nc3nccc(NC4CCCCC4)n3)c2)c1	binding	competition with immobilised ligand	10 µM	84
CC(=O)N1CCC(c2ccc(C(=O)NC(=N)N)cc2C(F)(F)F)CC1	cell-free assay	competition with immobilised ligand	1 µM	98
CC1CCCN1c1nccc(-c2cnn3ncccc23)n1 (stereo not shown)	binding	–	1 µM	100
Cc1noc([C@H]2C[C@@H](c3ccc(C(F)(F)F)cc3)CN(C(=O)N3CCS(=O)(=O)C3)C2)n1	cell-free assay	competition with immobilised ligand	1 µM	100
CN(C)c1nccc(-c2cnn3ncccc23)n1	binding	–	1 µM	87
CC(C)(O)c1cncc(-c2nc3ccc(F)cc3n2C2CC2)c1	cell-free assay	competition with immobilised ligand	1 µM	80
CN(c1nccc(-c2cnn3ncccc23)n1)C1CC1	binding	–	1 µM	100
